A short description of data set [1]: Volume of distribution at steady state in dog at 0.4 mg/kg, iv and 0.2 mg/kg, po. The class given is ADME, organism-based, Canis lupus familiaris. Conditions: in vivo, read-out: Vdss. The gist of the method:
(§1)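 Dog pharmacokinetics from cassette (N-in-one) dosing of compounds as TFA salts: 0.4 mg/kg iv and 0.2 mg/kg po, n = 2 animals.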

Data set [2] can be described thus: Half life in dog at 0.2 mg/kg, po. It counts as ADME, organism-based, Canis lupus familiaris. More on the design: dose 0.2 mg/kg, route oral. Conditions: in vivo. The gist of the method:
as §1

The next data set relates to Canis familiaris. The experiment in a line: (§2) Oral bioavailability in dog at 0.2 mg/kg, po. The class given is ADME, organism-based, Canis lupus familiaris. To be noted: in vivo. The gist of the method: as §1
Data set [3] is described as follows: Half life in human liver microsomes. The class given is ADME, Microsome.
Data set [4] is described as follows: Protein binding in human serum by equilibrium dialysis. It counts as ADME, cell-free. To be noted: read-out: PB (converted).
The target of data set [5] is Coagulation factor X (Homo sapiens, UniProt P00742). Briefly: Binding affinity to human F10a.
The next data set concerns the target Prothrombin (Homo sapiens, UniProt P00734). The experiment in a line: Inhibition of human thrombin.
Data set [6] in a line: Clearance in dog at 0.4 mg/kg, iv and 0.2 mg/kg, po. It counts as ADME, organism-based, Canis lupus familiaris. Conditions: in vivo. The gist of the method: as §1
Data set [7] is described as follows: as §2. It counts as ADME, organism-based, Canis lupus familiaris. To be noted: in vivo. The gist of the method: as §1
Data set [8] can be described thus: Apparent permeability across Caco-2 cells. The class given is ADME, cell-based. To be noted: human.
Data set [9] concerns the target T1, Coagulation factor X (Oryctolagus cuniculus, UniProt O19045).
T1 sequence (O19045 whole entry): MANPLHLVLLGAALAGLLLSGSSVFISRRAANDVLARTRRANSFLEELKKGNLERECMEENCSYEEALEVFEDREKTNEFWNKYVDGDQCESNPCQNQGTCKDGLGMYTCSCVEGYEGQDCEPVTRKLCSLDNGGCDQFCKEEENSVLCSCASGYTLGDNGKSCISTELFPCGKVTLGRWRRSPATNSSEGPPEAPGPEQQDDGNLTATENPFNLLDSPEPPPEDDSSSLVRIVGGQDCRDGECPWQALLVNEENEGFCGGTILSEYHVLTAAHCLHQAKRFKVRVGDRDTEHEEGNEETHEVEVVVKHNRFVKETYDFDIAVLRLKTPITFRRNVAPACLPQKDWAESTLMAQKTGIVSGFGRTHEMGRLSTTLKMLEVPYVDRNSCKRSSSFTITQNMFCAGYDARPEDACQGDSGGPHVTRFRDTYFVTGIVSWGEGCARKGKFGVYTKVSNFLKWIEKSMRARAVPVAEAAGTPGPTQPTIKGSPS
Briefly: Binding affinity to rabbit F10a.

The species named for the next data set is Oryctolagus cuniculus. Briefly: Inhibition of thrombus formation in rabbit arteriovenous shunt thrombosis model. The class given is functional, organism-based.
Data set [10] is described as follows: Aqueos solubility in saline. The class given is ADME.

Molecules are shown by their SMILES. Converted amounts (≈) assume the structure as drawn.

Sequence of Coagulation factor X (Homo sapiens, UniProt P00742) (P00742 41-179 limits assumed): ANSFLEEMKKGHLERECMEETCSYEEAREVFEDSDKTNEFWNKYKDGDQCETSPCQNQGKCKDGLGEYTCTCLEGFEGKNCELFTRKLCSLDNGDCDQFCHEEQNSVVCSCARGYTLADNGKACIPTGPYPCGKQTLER
Sequence of Coagulation factor X (Homo sapiens, UniProt P00742) (P00742 235-488 limits assumed): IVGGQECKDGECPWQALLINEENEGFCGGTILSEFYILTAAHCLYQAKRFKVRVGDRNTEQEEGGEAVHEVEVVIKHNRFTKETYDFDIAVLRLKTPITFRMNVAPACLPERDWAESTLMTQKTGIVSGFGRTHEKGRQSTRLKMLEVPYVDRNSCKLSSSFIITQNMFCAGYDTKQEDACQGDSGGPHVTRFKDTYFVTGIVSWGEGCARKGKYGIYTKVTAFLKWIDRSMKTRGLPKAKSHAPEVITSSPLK

For `CN(C)Cc1nccn1-c1ccc(NC(=O)c2cc(C(F)(F)F)nn2-c2ccc3onc(N)c3c2)c(F)c1` [RAZAXABAN], the Vd in data set [1] stood at 3.4 L/kg. The half-life is 5.3 h in [2] and 0.633 h in [3]. In addition, the F with Canis familiaris is 84%. In addition, in data set [4], the fraction unbound was 0.09.
For the molecule `COc1ccc(-n2nc(C(N)=O)c3c2C(=O)N(c2ccc(N(C)C(C)=O)cc2)CC3)cc1`, the inhibitory constant (Ki) on Coagulation factor X [5] stood at 0.61 nM; at Prothrombin it was 2520 nM; on Coagulation factor X [9], 2.6 nM. This molecule also gave a clearance in [6] of 46.7 mL/min/kg. In addition, in data set [1], the Vd is 1.7 L/kg. Further, the half-life in data set [2] was 0.7 h. In [7], this molecule returned a bioavailability of 56%. The Papp in data set [8] was found to be 2.5 ×10⁻⁶ cm/s.
In [6], `COc1ccc(-n2nc(C(N)=O)c3c2C(=O)N(c2ccc(N4CCCCC4=O)cc2)CC3)cc1` [APIXABAN] gave a clearance of 0.333 mL/min/kg. Moreover, in data set [1], the Vd turned out to be 0.2 L/kg. In data set [2], this molecule had a half-life of 5.8 h. The molecule further displayed a bioavailability in data set [7] of 58%. Further, 329 nM corresponded to half-maximal inhibition in the data set filed under Oryctolagus cuniculus (IC50). The molecule further registered a solubility in data set [10] of 50 µg/mL (≈ 109 µM). The molecule further displayed a Ki at Coagulation factor X [9] of 0.17 nM.
Regarding `Nc1noc2ccc(-n3nc(C(F)(F)F)c4c3C(=O)N(c3ccc(-c5ccccc5CN5CC[C@@H](O)C5)cc3)CC4)cc12`, in data set [6], the clearance is 5.83 mL/min/kg. In data set [1], the Vd worked out at 1.6 L/kg. The half-life was 5.1 h in [2] and 0.7 h in data set [3]. The same molecule registered a concentration for half-maximal inhibition (IC50) in the data set listed under Oryctolagus cuniculus of 140 nM. For the same molecule, the fraction unbound in data set [4] was 0.03.

The record behind these values is ChEMBL document CHEMBL1137566 (J Med Chem, 2007).
